# Measured values published in ChEMBL document CHEMBL2203019, “Cytotoxic cyclic depsipeptides from the Australian marine sponge Neamphius huxleyi” (J Nat Prod, 2012).
# Structures can show the parent of a compound that is named as a salt. Active and inactive are the calls of the source. The rule behind the calls is not given here.
# Tests used:
# A549 [1] = assay: Cytotoxicity against human A549 cells assessed as cell index at 100 nM after 72 hrs by alamar blue assay; format: functional, cell-based; settings: in the assay text read “xCelligence impedance assay” for “alamar blue assay”
# Summary of the method: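 Real-time impedance (cell index) was recorded on an xCelligence system. A549 cells were seeded at 4000/well, settled 30 min at room temperature, then recorded at 37 °C, 5% CO2. Next day, half the medium was swapped for medium holding 2× compound. Vehicle was 1% DMSO. Runs were in triplicate, in two independent experiments. Readings were taken every minute for 2 h, then hourly to 72 h.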
# NFF = assay: Cytotoxicity against human NFF cells after 72 hrs by alamar blue assay; format: cell-based
# Summary of the method: (§1)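 Cells were kept in DMEM with 10% FBS and penicillin/streptomycin at 37 °C and 5% CO2. 1000 cells/well adhered overnight, then were exposed for 72 h to a 10-point series from 100 μM to 3 nM final (1% DMSO). Alamar blue was added to 10% final for 24 h, and fluorescence was read at ex 535/em 590 nm. Triplicates were run. IC50 came from nonlinear regression, as mean ± SD of two independent experiments. Vincristine was the positive control.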
# PC-3 = assay: Cytotoxicity against human PC3 cells after 72 hrs by alamar blue assay; format: functional, cell-based; settings: PC-3, 72 h
# Summary of the method: (§2)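 Cells were grown in RPMI with 10% FBS and penicillin/streptomycin (37 °C, 5% CO2). Plates held 1000 cells/well and were left overnight to adhere. Compounds were given for 72 h over 10 concentrations from 100 μM to 3 nM final, with 1% DMSO. Viability was read with Alamar blue at 10% final for 24 h (fluorescence ex 535/em 590 nm). Each concentration was run in triplicate. IC50 was fitted by nonlinear regression, as mean ± SD of two experiments. Vincristine served as positive control.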
# [2] = Cytotoxicity against human HEK cells after 72 hrs by alamar blue assay; format: cell-based; settings: HEK293, 72 h; summary of the method: as §1
# LNCaP = assay: Cytotoxicity against human LNCAP cells after 72 hrs by alamar blue assay; format: functional, cell-based; summary of the method: as §2
# HeLa = assay: Cytotoxicity against human HeLa cells after 72 hrs by alamar blue assay; format: functional, cell-based; summary of the method: as §2
# A549 [3] = assay: Cytotoxicity against human A549 cells after 72 hrs by alamar blue assay; format: functional, cell-based; settings: A549, 72 h; summary of the method: as §1
# A549 [4] = assay: Cytotoxicity against human A549 cells assessed as cell proliferation at 100 nM after 48 hrs by confocal microscopic analysis
Compound,Activity (A549 [1]),IC50 (NFF),IC50 (PC-3),IC50 [2],IC50 (LNCaP),IC50 (HeLa),IC50 (A549 [3]),Activity (A549 [4])
CCC(C)C[C@@H](C)[C@@H](O)[C@@H](C)C(=O)N[C@@H](CC(N)=O)C(=O)N[C@@H](CCCNC(=N)N)[C@@H](O)[C@@H](O)C(=O)NC(C(=O)N[C@H]1C(=O)N[C@H]([C@H](C)O)C(=O)N[C@H](CCCNC(=N)N)C(=O)N[C@@H](CC(C)C)C(=O)N(C)[C@@H](CCC(N)=O)C(=O)N[C@H]([C@H](OC)c2ccc(O)cc2)C(=O)N2CCCC[C@H]2C(=O)O[C@@H]1C)C(C)C(C)C(N)=O (relative stereo),inactive,150 nM,130 nM,88 nM,110 nM,210 nM,91 nM,inactive
CO[C@H](c1ccc(O)cc1)[C@H]1NC(=O)[C@H](CCC(=O)O)N(C)C(=O)[C@H](CC(C)C)NC(=O)[C@@H](CCCNC(=N)N)NC(=O)[C@@H]([C@H](C)O)NC(=O)[C@H](NC(=O)C(NC(=O)[C@H](O)[C@H](O)[C@H](CCCNC(=N)N)NC(=O)[C@H](CC(N)=O)NC(=O)[C@H](C)[C@H](O)[C@H](C)CC(C)C)C(C)C(C)C(N)=O)[C@@H](C)OC(=O)[C@@H]2CCCCN2C1=O (relative stereo),–,260 nM,110 nM,160 nM,190 nM,170 nM,131 nM,–
CO[C@H](c1ccc(O)cc1)[C@H]1NC(=O)[C@H](CCC(N)=O)N(C)C(=O)[C@H](CC(C)C)NC(=O)[C@@H](CCCNC(=N)N)NC(=O)[C@@H]([C@H](C)O)NC(=O)[C@H](NC(=O)C(NC(=O)[C@H](O)[C@H](O)[C@H](CCCNC(=N)N)NC(=O)[C@H](CC(N)=O)NC(=O)[C@H](C)[C@H](O)[C@H](C)CC(C)C)C(C)C(C)C(N)=O)[C@@H](C)OC(=O)[C@@H]2CCCCN2C1=O (relative stereo),–,370 nM,170 nM,200 nM,230 nM,110 nM,130 nM,–
CC[C@]1(O)C[C@H]2CN(CCc3c([nH]c4ccccc34)[C@@](C(=O)OC)(c3cc4c(cc3OC)N(C=O)[C@H]3[C@@](O)(C(=O)OC)[C@H](OC(C)=O)[C@]5(CC)C=CCN6CC[C@]43[C@@H]65)C2)C1 [VINCRISTINE SULFATE],–,17 nM,15 nM,31 nM,6.1 nM,36 nM,20 nM,–
